{
  "source": "ChEMBL document CHEMBL4118104",
  "about": "“Design, Synthesis, and Evaluation of Orally Bioavailable Quinoline-Indole Derivatives as Innovative Multitarget-Directed Ligands: Promotion of Cell Proliferation in the Adult Murine Hippocampus for the Treatment of Alzheimer's Disease” (J Med Chem, 2018)",
  "assay_type_in_all_cases": "ADME, organism-based",
  "key": {"[1]": {"experiment": "Apparent volume of distribution in Sprague-Dawley rat at 5 mg/kg, iv administered as single dose by LC-MS/MS analysis", "conditions": "in vivo, read-out: Vz", "procedure,_shortened": "(§1)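 SD rats given 5 mg/kg intravenously, n = 3; pharmacokinetic parameters derived from plasma concentrations.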"}, "[2]": {"experiment": "AUC (0 to infinity) in Sprague-Dawley rat at 30 mg/kg, po by LC-MS/MS analysis", "design": "dose 30 mg/kg, time infinity, route oral", "conditions": "in vivo"}, "[3]": {"experiment": "MRT (0 to t) in Sprague-Dawley rat at 5 mg/kg, iv administered as single dose by LC-MS/MS analysis", "conditions": "in vivo"}, "[4]": {"experiment": "Half life in Sprague-Dawley rat at 5 mg/kg, iv administered as single dose by LC-MS/MS analysis", "conditions": "in vivo", "procedure,_shortened": "as §1"}, "[5]": {"experiment": "Initial plasma concentration in Sprague-Dawley rat at 5 mg/kg, iv administered as single dose by LC-MS/MS analysis"}, "[6]": {"experiment": "Cmax in Sprague-Dawley rat at 30 mg/kg, po by LC-MS/MS analysis", "design": "dose 30 mg/kg, route oral", "conditions": "in vivo", "procedure,_shortened": "(§2)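 SD rats, single oral gavage 30 mg/kg, n = 3; plasma and brain drug levels taken 1 h after dosing, measured by LC-MS/MS.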"}, "[7]": {"experiment": "Oral bioavailability in Sprague-Dawley rat at 30 mg/kg by LC-MS/MS analysis", "conditions": "in vivo", "procedure,_shortened": "(§3)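 SD rats given a single oral gavage dose of 30 mg/kg, n = 3; plasma levels by LC-MS/MS; bioavailability computed against the 5 mg/kg intravenous arm.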"}, "[8]": {"experiment": "Volume of distribution at steady state in Sprague-Dawley rat at 5 mg/kg, iv administered as single dose by LC-MS/MS analysis", "conditions": "in vivo, read-out: Vdss"}, "[9]": {"experiment": "Drug uptake in Sprague-Dawley rat brain at 30 mg/kg, po after 1 hr by LC-MS/MS analysis", "conditions": "read-out: Drug uptake", "procedure,_shortened": "as §2"}, "[10]": {"experiment": "Clearance in Sprague-Dawley rat at 5 mg/kg, iv administered as single dose by LC-MS/MS analysis", "conditions": "in vivo", "procedure,_shortened": "as §1"}, "[11]": {"experiment": "Half life in Sprague-Dawley rat at 30 mg/kg, po by LC-MS/MS analysis", "conditions": "in vivo"}, "[12]": {"experiment": "Tmax in Sprague-Dawley rat at 30 mg/kg, po by LC-MS/MS analysis", "conditions": "in vivo", "procedure,_shortened": "as §3"}},
  "data": [
    {"compound": "Cl.Oc1ccc2[nH]c(-c3ccc4c(Cl)cc(Cl)c(O)c4n3)cc2c1", "values": [
      {"measurement": "Vd", "setting": "[1]", "value": 2.49, "unit": "L/kg"},
      {"measurement": "AUC(0-inf)", "setting": "[2]", "value": 1790, "unit": "ng·h/mL"},
      {"measurement": "MRT last", "setting": "[3]", "value": 22.8, "unit": "min"},
      {"measurement": "half-life", "setting": "[4]", "value": 55.8, "unit": "min"},
      {"measurement": "C0", "setting": "[5]", "value": 4930, "unit": "ng/mL"},
      {"measurement": "Cmax", "setting": "[6]", "value": 1000, "unit": "ng/mL"},
      {"measurement": "bioavailability", "setting": "[7]", "value": 14.1, "unit": "%"},
      {"measurement": "Vd", "setting": "[8]", "value": 0.954, "unit": "L/kg"},
      {"measurement": "concentration at 1 h", "setting": "[9]", "value": 579, "unit": "ng/g"},
      {"measurement": "clearance", "setting": "[10]", "value": 39.3, "unit": "mL/min/kg"},
      {"measurement": "half-life", "setting": "[11]", "value": 215, "unit": "min"},
      {"measurement": "Tmax", "setting": "[12]", "value": 30, "unit": "min"}
    ]}
  ]
}
